Data taken from ChEMBL document CHEMBL2311350, “Discovery of a novel phenylethyl benzamide glucokinase activator for the treatment of type 2 diabetes mellitus” (Bioorg Med Chem Lett, 2013).
Calls of active or inactive are those of the source. The calls are words filed in the database; no cut-off is given here.

Experiments:
[1] = target: T1, Hexokinase-1 (Homo sapiens) (UniProt P19367); assay: Induction of hexokinase 1 (unknown origin)
T1 sequence (whole entry): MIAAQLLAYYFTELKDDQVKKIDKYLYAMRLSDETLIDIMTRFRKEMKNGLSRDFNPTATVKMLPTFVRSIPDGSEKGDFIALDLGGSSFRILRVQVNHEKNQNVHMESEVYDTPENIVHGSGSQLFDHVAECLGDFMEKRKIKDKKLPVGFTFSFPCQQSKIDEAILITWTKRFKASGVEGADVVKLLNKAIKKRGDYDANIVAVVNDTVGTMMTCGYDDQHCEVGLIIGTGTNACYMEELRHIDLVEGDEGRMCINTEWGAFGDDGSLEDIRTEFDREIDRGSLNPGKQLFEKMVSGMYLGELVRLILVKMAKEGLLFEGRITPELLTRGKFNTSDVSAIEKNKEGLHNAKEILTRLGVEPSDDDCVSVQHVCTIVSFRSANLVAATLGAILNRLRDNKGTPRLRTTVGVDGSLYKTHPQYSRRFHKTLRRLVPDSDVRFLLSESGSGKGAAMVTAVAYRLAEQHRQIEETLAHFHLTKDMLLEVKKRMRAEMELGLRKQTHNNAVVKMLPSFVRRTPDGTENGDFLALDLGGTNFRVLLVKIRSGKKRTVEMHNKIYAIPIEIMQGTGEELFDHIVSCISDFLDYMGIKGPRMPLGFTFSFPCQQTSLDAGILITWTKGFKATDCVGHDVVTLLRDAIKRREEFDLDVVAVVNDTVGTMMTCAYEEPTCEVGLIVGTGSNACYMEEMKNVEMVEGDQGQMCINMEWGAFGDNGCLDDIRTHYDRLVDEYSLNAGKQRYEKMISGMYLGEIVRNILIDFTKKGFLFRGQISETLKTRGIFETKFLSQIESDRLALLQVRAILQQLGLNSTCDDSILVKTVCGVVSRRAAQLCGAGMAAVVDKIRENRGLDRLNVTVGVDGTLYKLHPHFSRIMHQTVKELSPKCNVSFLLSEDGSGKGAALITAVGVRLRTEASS
Procedure, shortened: (§1)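 Selectivity tested in enzymatic hexokinase 1 and hexokinase 2 activity assays.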

[2] = species: Mus musculus; assay: Antidiabetic activity in C57BL/J mouse assessed as reduction in basal glucose level measured after acute treatment; type: functional, organism-based
Procedure, shortened: (§2)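 Basal blood glucose change followed after acute oral dosing in non-diabetic C57BL/J6 or diabetic ob/ob mice.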

[3] = species: Mus musculus; assay: Antidiabetic activity in ob/ob mouse assessed as reduction in basal glucose level measured after acute treatment; type: functional, organism-based; procedure, shortened: as §2
[4] = test system: MIN6; assay: Induction of insulin secretion in mouse MIN6 cells; type: functional, cell-based
Procedure, shortened: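 Glucose-dependent insulin secretion measured in the mouse pancreatic beta-cell line MIN-6 across glucose levels.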

[5] = species: Mus musculus; assay: Antidiabetic activity in ob/ob mouse assessed as reduction in blood glucose level measured after subchronic treatment; type: functional, organism-based
Procedure, shortened: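 ob/ob mice dosed orally and repeatedly in a subchronic study. Blood glucose, serum lipids and body weight were monitored.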

[6] = target: T2, Hexokinase-2 (Homo sapiens) (UniProt P52789); assay: Induction of hexokinase 2 (unknown origin); procedure, shortened: as §1
T2 sequence (whole entry): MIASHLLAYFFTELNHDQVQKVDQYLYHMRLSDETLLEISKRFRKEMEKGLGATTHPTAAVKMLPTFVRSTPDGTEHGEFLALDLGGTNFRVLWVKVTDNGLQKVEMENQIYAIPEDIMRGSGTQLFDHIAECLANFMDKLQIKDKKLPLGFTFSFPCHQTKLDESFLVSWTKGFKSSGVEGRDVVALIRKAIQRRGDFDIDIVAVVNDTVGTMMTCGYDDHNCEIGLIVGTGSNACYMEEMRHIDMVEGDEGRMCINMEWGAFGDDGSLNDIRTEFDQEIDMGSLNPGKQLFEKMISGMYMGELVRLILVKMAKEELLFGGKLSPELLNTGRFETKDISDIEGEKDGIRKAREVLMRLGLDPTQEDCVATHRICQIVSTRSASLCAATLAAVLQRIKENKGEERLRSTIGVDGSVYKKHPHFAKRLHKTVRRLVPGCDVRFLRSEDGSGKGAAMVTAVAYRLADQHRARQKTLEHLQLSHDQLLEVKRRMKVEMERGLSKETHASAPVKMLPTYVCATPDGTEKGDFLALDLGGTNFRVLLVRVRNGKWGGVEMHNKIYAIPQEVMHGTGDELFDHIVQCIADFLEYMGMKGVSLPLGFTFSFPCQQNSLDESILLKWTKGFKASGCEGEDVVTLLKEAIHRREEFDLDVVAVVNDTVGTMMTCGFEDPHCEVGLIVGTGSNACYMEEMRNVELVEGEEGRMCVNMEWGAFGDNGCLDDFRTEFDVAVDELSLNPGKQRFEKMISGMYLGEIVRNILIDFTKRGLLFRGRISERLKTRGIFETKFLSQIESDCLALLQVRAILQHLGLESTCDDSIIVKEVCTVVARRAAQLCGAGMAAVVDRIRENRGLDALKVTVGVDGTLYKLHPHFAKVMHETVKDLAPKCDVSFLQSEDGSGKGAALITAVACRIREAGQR

[7] = species: Mus musculus; assay: Increase in oral glucose tolerance in C57BL/J mouse; type: functional, organism-based
Procedure, shortened: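 C57BL/J6 mice given oral dosing followed by an oral glucose tolerance test. Plasma glucose was tracked over time and glucose AUC reduction calculated. Several doses were tested, including 50 and 150 mg/kg. Hypoglycemia risk was judged from the glucose profiles.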

[8] = target: T3, Hexokinase-4 (Homo sapiens) (UniProt P35557); assay: Induction of human pancreatic glucokinase activity assessed as half maximal saturation concentration of glucose at 5 mM glucose concentration
T3 sequence (whole entry): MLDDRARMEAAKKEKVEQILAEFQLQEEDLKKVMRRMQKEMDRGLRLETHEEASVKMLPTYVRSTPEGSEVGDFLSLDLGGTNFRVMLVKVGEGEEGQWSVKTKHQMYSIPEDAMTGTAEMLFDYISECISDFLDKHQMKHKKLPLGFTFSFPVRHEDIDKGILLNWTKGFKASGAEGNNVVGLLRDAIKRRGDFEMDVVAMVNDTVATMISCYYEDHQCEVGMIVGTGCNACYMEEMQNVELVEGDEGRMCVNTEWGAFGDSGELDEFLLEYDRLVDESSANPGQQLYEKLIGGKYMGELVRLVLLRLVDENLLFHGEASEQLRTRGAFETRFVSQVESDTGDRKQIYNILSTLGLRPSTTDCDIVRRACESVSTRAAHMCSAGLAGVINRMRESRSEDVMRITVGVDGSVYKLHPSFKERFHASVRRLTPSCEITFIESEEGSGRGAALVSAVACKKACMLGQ
Procedure, shortened: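 Enzymatic assay with purified recombinant human pancreatic or liver glucokinase, read as fold increase in activity at 5.0 mM glucose. EC50 is the mean of at least duplicate runs. For the pancreatic enzyme, glucose S0.5 and Vmax were also determined.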

With `COC[C@H](C)Oc1cc(CCc2c(F)cccc2F)cc(C(=O)Nc2ccc(C(=O)O)cn2)c1` the Activity [1] was “inactive”, the Activity [2] was “Active” and the Activity [3] was “Active”. The Activity [4] was “Dose-dependent effect”, the Activity [5] was “Active” and the Activity [6] was “inactive”. For the same compound, the Activity [7] was “Dose-dependent effect” and the Activity [8] was “Active”.
